Screening data: PubChem BioAssay, Sanford-Burnham Center for Chemical Genomics
CCR6 antagonist = CCR6 receptor antagonists, primary screen, cell-based, CHO-K1, luminescence, beta-arrestin, uHTS; AID 493098, 2011; inhibition, % at 20 µM; CHO-K1 CCR6 PathHunter beta-arrestin, CCL20-stimulated; 340,000 compounds, 0.49% hits;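 active = compounds whose inhibition of the agonist-driven luminescence signal at 20 µM reaches about 50%, limit read from the data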;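 also: cells stimulated with CCL20 at 14 nM final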
APJ antag = antagonists of human apelin receptor APJ, primary screen, CHO-K1 cells, beta-arrestin complementation, luminescence. inhibition, % at 20 µM. 330,000 compounds, 0.32% hits;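 active = inhibition above about 40% at 20 µM, limit read from the data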;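 also: cells challenged with 10 nM apelin-13 agonist together with compound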
CXCR6 block = CXCR6 receptor inhibitors, primary screen, cell-based, beta-arrestin, luminescence, CHO-K1 PathHunter, 1536-well | 360,000 compounds, 0.36% hits | C-X-C chemokine receptor type 6 (Homo sapiens), O00574 | inhibition, % at 20 µM; in the data active = inhibition above about 34%, passing the limit was not always enough;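 also: antagonist mode with CXCL16 agonist at 10 nM final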
EBI2 block = EBI2 receptor antagonists, beta-arrestin recruitment, primary screen, cell-based, luminescence, 7a,25-OHC stimulation, uHTS. AID 651636, 2012. G-protein coupled receptor 183 (Homo sapiens), P32249. inhibition, % at 5 µM. 360,000 compounds, 0.81% hits. 7a,25-OHC stimulated; in the data active = inhibition above about 38%;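 also: enzyme fragment complementation signal reports receptor beta-arrestin coupling in cells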
Target sequence (P32249 whole entry, looked up, the tested form may be a part): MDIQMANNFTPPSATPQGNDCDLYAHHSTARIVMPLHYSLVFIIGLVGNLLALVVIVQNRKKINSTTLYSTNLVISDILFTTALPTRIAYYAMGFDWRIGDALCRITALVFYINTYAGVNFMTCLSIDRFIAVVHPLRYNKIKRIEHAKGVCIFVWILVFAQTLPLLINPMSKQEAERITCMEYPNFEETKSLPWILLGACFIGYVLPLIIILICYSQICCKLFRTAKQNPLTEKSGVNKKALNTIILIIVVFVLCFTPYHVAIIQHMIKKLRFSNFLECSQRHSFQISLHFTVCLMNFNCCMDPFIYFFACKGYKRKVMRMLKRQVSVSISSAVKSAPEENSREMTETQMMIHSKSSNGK
APJ ag = agonists of human apelin receptor APJ, primary screen, CHO-K1 cells, PathHunter beta-arrestin, luminescence; 0% DMSO wells, 100% apelin; activation, % at 20 µM; 330,000 compounds, 0.11% hits; AID 2520, 2010;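 active = activation more than six SD over the plate average, tested at 20 µM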
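Incubation: overnight seeding, 90 min compound at 25 °C, 1 h detection; test system: PathHunter CHO-K1 APJ (AGTRL-1) beta-arrestin reporter cells; amount: 1000 cells/well; doses: one dose, 20 µM compound, 1% DMSO; measured by: beta-gal luminescence; measure: agonist-driven arrestin binding to APJ; benchmarks: negative DMSO alone, positive Apelin-13 at 10 nM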
Numbers stand for hits; i = inactive; nt = not tested or not shown. A selection: hits, their analogues and other compounds. The true share with any hit is near 1.5%.

SMILES | CCR6 antagonist | APJ antag | CXCR6 block | EBI2 block | APJ ag
O=[N+]([O-])c1c(NCCCO)cc(SCc2ccco2)c2nonc12 | 63.0 | i | i | i | i
Cc1ccc(C2C3CSCC=C3C(C#N)=C(N)C2(C#N)C#N)cc1 (stereo unspecified) | 52 | i | i | i | i
N#CC(=C1C=C(Br)C(=NO)C=C1Cl)c1cccc2ccccc12 | nt | nt | 39.9 | i | nt
O=C(NC(=S)Nc1cccnc1)c1cccc(Br)c1 | 58 | i | i | i | i
O=S(=O)(c1cccc(C(F)(F)F)c1)N1CCN(CC(O)COCc2ccccc2)CC1 (stereo unspecified) | i | i | i | i | i
Cc1[nH]n(-c2nc(-c3ccc(Cl)cc3)cs2)c(=O)c1N=Nc1ccc(O)cc1 | i | i | i | 51 | i
N#Cc1cc(Oc2cccc3cccnc23)c(-n2nnc3ccccc32)cc1C#N | i | i | i | 79 | i
Cc1ccc(CNC(=O)c2ccc(Cn3cc(-c4ccc(C)cc4)nc3-c3ccncc3)cc2)cc1 | i | i | i | 71 | i
COC(=O)[C@@]12CCCCN1[C@H](c1ccc(-c3ccc(F)cc3)c(OC)c1)[C@@H]1C(=O)N(C)C(=O)[C@@H]12 | i | i | i | i | i
FC(F)(F)c1cc(C(F)(F)F)c2ccc(N3CCN(c4ccc(Cl)cc4)CC3)nc2n1 | i | i | i | i | i
CCN(CC)/C(=N\S(=O)(=O)c1ccccc1C)c1ccccc1 | i | i | i | i | i
Cc1ccc(/C=C/C(=O)NCc2cccs2)c(C)c1 | i | i | i | i | i
C/C=C(\C)C(=O)OC1[C@H](OC(C)=O)C2(CO)C(CC1(C)C)C1=CCC3C4(C)CCC(O[C@@H]5O[C@H](C(=O)O)[C@@H](O[C@@H]6O[C@H](CO)[C@@H](O)[C@H](O)[C@H]6O)[C@H](O)[C@H]5O[C@H]5O[C@H](CO)[C@@H](O)[C@H](O)[C@H]5O)[C@](C)(CO)C4CCC3(C)[C@]1(C)C[C@H]2O (stereo partly specified) | 95 | nt | 82 | i | nt
O=C(O)CCCN1C(=O)/C(=C/c2ccc(-c3nc4ccccc4s3)o2)SC1=S | i | i | i | 53 | i
O=C(Oc1ccccc1/C=C\C(=O)c1cc2ccccc2o1)c1ccccc1 | i | i | i | 48 | i
CCOC(=O)c1sc2nc(SCC(=O)N(CC)CC)n(CCCN3CCCC3=O)c(=O)c2c1C | i | i | i | i | i
O=[N+]([O-])c1ccc(Cl)c(CN2CCN(c3ncc(Cc4ccccc4)cn3)CC2)c1 | nt | nt | nt | i | nt
Cc1cc(S(=O)(=O)N2CCCC(N(C)CCc3ccccn3)C2)c(C)cc1Cl (stereo unspecified) | i | i | i | i | i
O=C(/C=C/c1cccc([N+](=O)[O-])c1)Nc1cccc(NC(=O)c2cccs2)c1 | i | i | i | i | i
CCCCOC(=O)c1ccc(NC(=O)COC(=O)c2ccc3ncsc3c2)cc1 | i | i | i | i | i
CCN1/C(=C/c2cc[n+](C)cc2)C=Cc2cc(C)ccc21 | 57 | nt | i | i | nt
O=S(=O)(Nc1cc(Sc2cccc3cccnc23)c(O)c2ccccc12)c1ccc(F)cc1 | 65 | nt | nt | nt | nt
O=C(COC(=O)/C=C/c1cccs1)NC(=O)Cc1ccccc1 | i | i | i | i | i
O=C1c2ccccc2C(=O)N1OS(=O)(=O)c1ccc(F)cc1 | 70 | nt | 58 | i | nt
CC(CS(=O)(=O)c1ccc2c(c1)NC(=O)CS2)C(=O)NCc1ccccc1Cl (stereo unspecified) | i | i | i | i | i
SMILES | CCR6 antagonist | APJ antag | CXCR6 block | EBI2 block | APJ ag
O=C(C[n+]1ccn(-c2ccccc2)c1)c1ccc([N+](=O)[O-])cc1 | i | i | i | i | i
CC(C)(C=O)C1=CC(=O)c2ccccc2C1=O | 103 | nt | 100 | i | nt
O=C(NCc1ccc2c(c1)OCO2)c1nc(S(=O)(=O)Cc2ccccc2)ncc1Cl | 63 | i | i | i | i
O=S(=O)(O)c1cc(O)c(N=Nc2ccc(O)cc2O)c2ccccc12 | 61.6 | nt | 39.3 | i | nt
COc1ccc(NC(=S)Nc2cccc3cnccc23)cc1 | i | i | i | i | i
CCCCCCCCSC1=CC(=O)C(OC)=C(OC)C1=O | nt | nt | 39 | i | nt
CC(C)OC(=O)c1sc2nc(-c3ccccc3)ccc2c1N | i | i | i | 48 | i
O=C(NCCN1CCOCC1)c1ccc(Cl)c(Cl)c1 | i | i | i | i | i
